APP 5UTR inh: APP translation inhibition. SH-SY5Y APP 5'UTR-luciferase reporter, luminescence. inhibition, % at 2 µM. 190,000 tested, 0.82% active;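 active = inhibition above a set limit, derived from the sample mean plus 3 SD, cut at about 45% in these data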
MT stabilize HCS: microtubule stabilizers in HeLa cells; 200,000 tested, 0.83% active; % tubulin-high responders, % at 10 µM; HeLa tubulin immunostaining HCS, 24 h; share of cells brighter than vehicle mean+2SD;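 active = plate Z-score above 3 for both tubulin-high and condensed-nucleus cell shares, with cell loss under 80%, at 10 µM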;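 note: anti alpha tubulin signal scored within the nucleus-defined area of each cell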
Lmaj promast: Leishmania major promastigote growth inhibition | Leishmania major promastigotes, resazurin fluorescence viability | AID 1063 | inhibition, % at 10 µM | 200,000 tested, 9% active; in the data active = inhibition above about 50%;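 note: promastigotes grown with compound for 44 hours at 28 °C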
Ba/F3 V617F tox: lowers viability of Ba/F3 cells expressing EpoR and JAK2V617F; ATP luminescence; inhibition, % at 5.6 µM; 220,000 tested, 1.1% active; AID 1446;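 active = inhibition above the campaign mean plus 3 SD over all tested compounds, cut at about 24% in these data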;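 note: cytokine-independent growth of Ba/F3 cells driven by EpoR plus mutant JAK2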
b-catenin transl: modulators of beta-catenin nuclear translocation; HeLa beta-catenin nuclear translocation, immunofluorescence imaging; nuclear translocation activity, % at 5 µM; 190,000 tested, 0.3% active; AID 1665;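 active = nuclear translocation activity above 50% at 5 µM, with a well cell count of 50 or more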;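 note: per-cell ratio of nuclear to cytoplasmic median beta-catenin stain intensity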
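Test system: HeLa cells, endogenous beta-catenin; Compound: single 5 µM dose plus 0.02–20 µM confirmation series; Times: compound exposure 24 h at 37°C; Signal: fluorescence imaging of beta-catenin antibody stain plus DAPI; Read-out: % activation, nuclear-to-cytoplasmic median beta-catenin signal ratio per cell.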
BaF3 parental: parental Ba/F3 viability inhibition as JAK2V617F counter-screen. CellTiter-Glo ATP luminescence. inhibition, % at 5.6 µM. 220,000 tested, 1.1% active. AID 1486;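 active = inhibition above a per-campaign cutoff, the mean inhibition of all tested compounds plus 3 SD, cut at about 27% in these data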
Large screens that a line does not name were inactive. In the library only some 9.6% were active in any assay of this set; here they are far more common.

COc1ccccc1OCC(=O)N/N=C1/C=C(C)CC1	none
CN1CCN(C(=O)C23CC4CC(C2)CC(c2ccccc2)(C4)C3)CC1	none
CC1CN(C2CCN(S(=O)(=O)c3ccc4ccccc4c3)CC2)CC(C)O1 (configuration not stated)	Lmaj promast 94
CC(C)(C)NCc1ccccc1OCc1cccs1	Lmaj promast 82
O=C(CSc1ncc(-c2ccccc2)n1C1CCCC1)N1CCc2ccccc21	Lmaj promast 50
COc1cc(NC(=O)COC(=O)c2cc(S(=O)(=O)N3CCCCC3)ccc2Cl)c(C)cc1[N+](=O)[O-]	none
Cc1ccc(C(=O)Nc2ccc(N3CCOCC3)nc2N2CCOCC2)cc1	none (no result: APP 5UTR inh, MT stabilize HCS, Lmaj promast)
CC(=O)Oc1ccccc1N(C(C)=O)S(=O)(=O)c1ccc2ccccc2c1	none
O=C(COC(=O)CCc1c[nH]c2ccccc12)NC(c1ccccc1)c1ccccc1	BaF3 parental 76
CCOc1cc(S(=O)(=O)NCCN2CCOCC2)c(C)cc1C	none
N#CCC(=O)N/N=C/c1cc([N+](=O)[O-])ccc1N1CCCC1	none
CC(NC(=S)NCCCN1CCOCC1)C12CC3CC(CC(C3)C1)C2 (configuration not stated)	Lmaj promast 86 (no result: b-catenin transl)
CCC(C)(C)n1nnnc1C(c1cc2ccc(OC)cc2[nH]c1=O)N1CCc2ccccc2C1 (configuration not stated)	Lmaj promast 100 (no result: b-catenin transl)
C=CCOc1cccc(/C=C2\C(=O)N(Cc3ccc(C)cc3)C(C)=C2C(=O)OC)c1	Lmaj promast 92 (no result: APP 5UTR inh)
CCOc1ccc(CCNC(=O)C2CCN(S(=O)(=O)N3CCCCC3)CC2)cc1OCC	BaF3 parental 93
CCCCOC(=O)c1ccc(NC(=O)CSC2=Nc3ccccc3C3CC=NN23)cc1 (configuration not stated)	Lmaj promast 99 (no result: APP 5UTR inh)
COc1cc(CNCCO)cc(Br)c1OCc1cccs1	Lmaj promast 88 (no result: b-catenin transl)
CCOc1ccc(C(C)(C)C)cc1S(=O)(=O)N1CC(C)OC(C)C1 (configuration not stated)	Lmaj promast 63.5
O=[N+]([O-])c1cc(S(=O)(=O)C(F)(F)F)ccc1Sc1nc2ccccc2[nH]1	Lmaj promast 100
COc1cccc(CN2CCN(Cc3ccc(O)cc3)CC2CCO)c1 (configuration not stated)	Lmaj promast 69.3
CC(C)(CO)NCc1cccc(OCc2ccc(Cl)cc2)c1	none
CCOc1ccc(/C=N/Nc2ccccn2)cc1	none
CSc1sc(C)cc1/C=N/O	none
Cc1ccc(C)c(OCCCCn2ccnc2)c1	Lmaj promast 99 (no result: b-catenin transl)
O=C(COc1ccc(Cl)cc1Cl)Nc1ccc(CN2CCCCC2)cc1	none
COc1ccc(C(NC(C)=O)c2cc(Cl)c3cccnc3c2O)cc1OC (configuration not stated)	APP 5UTR inh 50
CCOC(=O)c1c(NC(=O)COc2cccc3c2CCN(C)C3=O)sc2c1CCC2	Lmaj promast 80 (no result: b-catenin transl)
O=C(O)C1=C[C@H](c2ccc(F)cc2)C[C@H](OCCCCO)O1	none (no result: APP 5UTR inh, MT stabilize HCS, Lmaj promast, Ba/F3 V617F tox, BaF3 parental)
O=C(CSC1CCCCC1)Nc1ccccc1Br	none (no result: b-catenin transl)
Cc1[nH]c2ccccc2c1C(=O)COC(=O)c1ccc([N+](=O)[O-])s1	Lmaj promast 100
O=C(Cc1cccs1)N1CCN(S(=O)(=O)c2ccc(F)cc2)CC1	none
O=C(CSc1nnc(-c2ccncc2)n1CC1CCCO1)Nc1ccccc1Cl (configuration not stated)	none
O=S(=O)(c1ccc(F)cc1)N1CCC(N2CCCCCC2)CC1	Lmaj promast 98
CCCN1C(=O)C(Cc2nc3ccccc3c(=O)n2-c2ccccc2)c2ccccc21 (configuration not stated)	Lmaj promast 89
O=C(NNC(=S)NC(=O)C12CC3CC(CC(C3)C1)C2)c1ccncc1	Lmaj promast 78
COc1ccc(Nc2nc(-c3cc4cccc(OC)c4oc3=O)cs2)cc1	none
COc1cccc(C(=O)NC(C)c2ccc(Br)cc2)c1 (configuration not stated)	Lmaj promast 60.5
CC1CC(C)(C)Nc2ccc(N=O)cc21 (configuration not stated)	APP 5UTR inh 65, Lmaj promast 100, Ba/F3 V617F tox 97, BaF3 parental 93
CCOC(=O)c1ccc2c(c1)n(CCO)c(C)[n+]2CC	none
COCCn1c(SCC(=O)N2CCCCC2)nc2ccccc2c1=O	none
Cc1nc2ccccc2c2c1C(=O)N(C(C)C)C2=O	none
COc1ccc(C(C(=O)NC2CCCC2)N(Cc2cccs2)C(=O)c2ccn[nH]2)cc1OC (configuration not stated)	none
CC(=O)N1CCCc2cc(S(=O)(=O)N(C)Cc3ccccc3)ccc21	Lmaj promast 61 (no result: b-catenin transl)
COCCN(C(=O)CC1C(=O)NCCN1Cc1ccc(-c2ccccc2)cc1)C(C)C (configuration not stated)	none
O=C(Cn1c(=O)oc2cc(S(=O)(=O)N3CCc4ccccc43)ccc21)N1CCCCC1	Lmaj promast 98
Cc1ccc(S(=O)(=O)NN/C(=N/S(=O)(=O)c2ccccc2)c2ccccc2)cc1	none
Cn1cnc([N+](=O)[O-])c1S(=O)(=O)c1cccc(Cl)c1	Lmaj promast 65, Ba/F3 V617F tox 86, BaF3 parental 102
COC(=O)C1CCN(CCCOc2ccc(CN3CCN(c4ccc([N+](=O)[O-])cc4)CC3)cc2)CC1	Lmaj promast 95
CC1(C)CC(=O)C2=C(C1)N(c1ccc(F)cc1)C(=O)CC2c1cccnc1 (configuration not stated)	none
CCOC(=O)c1ccc2ncc(C(=O)OCC)c(Nc3ccc(N4CCOCC4)cc3)c2c1	Lmaj promast 74
Cc1ccc(-n2nnnc2-c2cccc(C)c2)cc1	none
CCOc1cc(NC(=O)c2ccco2)c(OCC)cc1NC(=O)c1cc(OC)c(OC)c(OC)c1	none
CCCCC(=O)Nc1cc(OCC)c(NC(=S)NC)cc1OCC	Ba/F3 V617F tox 24, BaF3 parental 62
CCC(=O)Nc1cc(-c2nn(C)c(=O)c3ccccc23)ccc1OC	none
CCOc1cc(/C=N/NC(=O)COc2ccc(Cl)cc2)ccc1OS(=O)(=O)c1ccccc1	Lmaj promast 96
CSC1=NC(C)(C)C=C(/C=C/c2ccc(Cl)cc2)N1	Lmaj promast 100.4
CSc1nnc(N(CCC#N)CCC#N)s1	none
CC(=O)N(Cc1ccc(F)cc1)C1=C(NCCc2ccccc2)C(=O)c2ccccc2C1=O	Lmaj promast 100 (no result: b-catenin transl)
C/C(=N\Nc1ccccn1)c1ccc2c(c1)OCO2	none
Cc1ccc(S(=O)(=O)/N=C(\c2ccccc2)N(C)S(=O)(=O)c2ccccc2)cc1	Lmaj promast 63
CN(C)c1ccc(C(CNC(=O)c2ccc(C#N)cc2)c2c[nH]c3ccccc23)cc1 (configuration not stated)	none
Cc1ccc2c(C)nc(NC3=NCN(C(C)C)CN3)nc2c1	BaF3 parental 30.7 (no result: b-catenin transl)
CCOC(=O)c1c(-c2ccc(C)o2)csc1NC(=S)NC(=O)c1ccccc1Br	none
O=C(Cc1csc(Nc2nc(=S)[nH]c3ccccc23)n1)N1CCN(c2cccc(Cl)c2)CC1	none

Screens as filed in PubChem BioAssay.
